The source made the active and inactive calls. No cut-off for these calls is given here.
Columns and labels:
[1] = Oral bioavailability in dog; format: ADME, organism-based, Canis lupus familiaris; conditions: in vivo
[2] = AUC (0 to 12 hrs) in human at 100 mg, po BID administered on day 1 followed by 2-day wash out period after which dosing continued up to day 11 measured on day 11; format: ADME, organism-based; set-up: time < 12 hr, dose 100 mg, route oral; conditions: plasma
How it was run: (§1)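 Double-blind, placebo-controlled, randomized dose-escalation study in healthy male volunteers, six cohorts of eight (six active, two placebo). Oral dose on day 1, two-day washout, then dosing days 4–11; the 200 mg qd cohort was titrated over days 1–4. Venous blood taken predose and at 0.5–12 h on days 1, 4 and 11; plasma drug measured. τ 12 h (bid), 24 h (qd), 8 h (tid), 6 h (qid).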

[3] = Apparent half life in human at 150 mg, po TID administered on day 1 followed by 2-day wash out period after which dosing continued up to day 11 measured on day 11; format: ADME, organism-based; conditions: in vivo, read-out: t1/2(app) (converted); how it was run: as §1
Rattus norvegicus = experiment: Antidyslipedic activity in fasted Sprague-Dawley rat assessed as decrease in free fatty acid level at 0.1 to 30 mg/kg, po by NEFA C-free fatty acid assay; format: functional; set-up: scale not given: the % may be the effect or the level left; conditions: dose mg/kg 0.1-30
How it was run: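 Male Sprague-Dawley rats fasted, compound by oral gavage, serial plasma sampling after dosing for free fatty acids over a time course; vehicle-dosed control group.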

Canis familiaris = experiment: Dose normalized AUC in po dosed dog; format: ADME, organism-based, Canis lupus familiaris; conditions: in vivo
[4] = AUC (0 to 6 hrs) in human at 175 mg, po QID administered on day 1 followed by 2-days wash out period after which dosing continued up to day 11 measured on day 4; format: ADME, organism-based; set-up: time < 6 hr, dose 175 mg, route oral; conditions: plasma; how it was run: as §1
Cytochrome P450 2C8 = target: T1, Cytochrome P450 2C8 (Homo sapiens, UniProt P10632); experiment: Activity at CYP2C8; format: ADME
T1 sequence (P10632 whole entry): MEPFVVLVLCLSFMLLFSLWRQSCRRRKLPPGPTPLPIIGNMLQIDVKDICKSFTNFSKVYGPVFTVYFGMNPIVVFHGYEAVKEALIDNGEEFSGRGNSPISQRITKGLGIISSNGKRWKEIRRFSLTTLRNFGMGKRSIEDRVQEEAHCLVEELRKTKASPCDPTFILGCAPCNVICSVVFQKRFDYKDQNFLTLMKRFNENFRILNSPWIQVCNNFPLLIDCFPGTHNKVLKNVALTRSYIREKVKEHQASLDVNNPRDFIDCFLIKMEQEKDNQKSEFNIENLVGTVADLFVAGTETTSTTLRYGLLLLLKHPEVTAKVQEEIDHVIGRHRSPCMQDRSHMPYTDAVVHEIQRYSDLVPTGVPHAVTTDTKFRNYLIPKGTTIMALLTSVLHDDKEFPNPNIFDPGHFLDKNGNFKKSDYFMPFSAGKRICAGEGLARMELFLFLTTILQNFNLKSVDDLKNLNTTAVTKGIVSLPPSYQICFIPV

[5] = Tmax in human at 100 mg, po BID administered on day 1 followed by 2-day wash out period after which dosing continued up to day 11 measured on day 1; format: ADME, organism-based; conditions: in vivo
How it was run: (§2)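 Healthy male volunteers took part in a double-blind, randomized, placebo-controlled dose-escalation study, with cohorts of 8 (6 on drug, 2 on placebo). Each subject got an oral dose on day 1, then a 2-day washout, then dosing on days 4–11. The 200 mg qd group was titrated over days 1–4. Venous plasma was sampled predose and 0.5–12 h postdose on days 1, 4 and 11, and predose on days 5–10 for troughs.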

[6] = Tmax in human at 175 mg, po QID administered on day 1 followed by 2-days wash out period after which dosing continued up to day 11 measured on day 11; format: ADME, organism-based; conditions: in vivo
How it was run: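 Double-blind, placebo-controlled, randomized multiple oral dose study in healthy male volunteers (cohorts of eight; six active, two placebo). Dose given on day 1, then a two-day washout, then dosing days 4–11; for the QD arm, subjects were titrated over days 1–4. Venous plasma sampled predose and 0.5, 1, 1.5, 2, 4, 6, 8, 10, 12 h postdose on days 1, 4 and 11. Tmax reported as median (min–max).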

[7] = Terminal half life in dog; format: ADME, organism-based, Canis lupus familiaris; conditions: in vivo, read-out: beta t1/2 (converted)
[8] = Cmin in human at 150 mg, po BID administered on day 1 followed by 2-day wash out period after which dosing continued up to day 11 measured on day 1 at 12 hrs; format: ADME, organism-based; conditions: in vivo, read-out: Cmin; how it was run: as §2
[9] = target: Hydroxycarboxylic acid receptor 3 (Homo sapiens) (UniProt P49019); experiment: Agonist activity at human GPR109b assessed as decrease in forskolin-stimulated cAMP production by HTRF assay; format: functional
Chain of Hydroxycarboxylic acid receptor 3 (Homo sapiens) (P49019 whole entry): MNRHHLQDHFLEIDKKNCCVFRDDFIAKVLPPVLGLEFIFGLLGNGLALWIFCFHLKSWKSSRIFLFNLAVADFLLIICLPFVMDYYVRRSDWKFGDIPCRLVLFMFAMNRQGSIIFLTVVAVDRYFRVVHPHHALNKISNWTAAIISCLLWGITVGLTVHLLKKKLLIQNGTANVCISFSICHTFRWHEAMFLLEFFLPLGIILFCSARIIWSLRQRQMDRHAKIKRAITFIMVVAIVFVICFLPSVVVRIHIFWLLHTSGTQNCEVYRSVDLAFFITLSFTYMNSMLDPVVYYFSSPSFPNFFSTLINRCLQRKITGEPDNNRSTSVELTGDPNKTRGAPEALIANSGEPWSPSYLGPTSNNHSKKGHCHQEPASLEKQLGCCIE

Rhesus monkey = experiment: Dose normalized AUC in po dosed rhesus monkey; format: ADME, organism-based, Macaca mulatta; conditions: in vivo
[10] = Cmax in human at 175 mg, po QID administered on day 1 followed by 2-days wash out period after which dosing continued up to day 11 measured on day 4; format: ADME, organism-based; set-up: dose 175 mg, route oral; conditions: in vivo; how it was run: as §2
Homo sapiens [11] = experiment: Activation of GPR109a receptor in po dosed human assessed as PGD2 metabolite level in urine; format: functional, organism-based
Homo sapiens [12] = experiment: Antidyslipidemic activity in human assessed as decrease in free fatty acid level 175 mg, po QID administered on day 1 followed by 2-days wash out period after which dosing continued up to day 11 measured on day 4 and 11; format: functional, organism-based
How it was run: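 Healthy male volunteers in a randomized, double-blind, placebo-controlled multiple-dose study, six active and two placebo subjects per cohort. Oral dosing on day 1, two-day washout, then days 4–11, with titration over days 1–4 for the qd arm.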

Mus musculus = experiment: Dose normalized Cmax in po dosed mouse; format: ADME, organism-based; conditions: in vivo
[13] = Apparent half life in human at titreated po dose administered from day 1 to 4 followed by 200 mg, po QD administered up to day 11 measured on day 11; format: ADME, organism-based; conditions: in vivo, read-out: t1/2(app) (converted); how it was run: as §1
[14] = Cmax in human at 100 mg, po BID administered on day 1 followed by 2-day wash out period after which dosing continued up to day 11 measured on day 1; format: ADME, organism-based; set-up: dose 100 mg, route oral; conditions: in vivo; how it was run: as §1
[15] = Cmin in human at 150 mg, po TID administered on day 1 followed by 2-days wash out period after which dosing continued up to day 11 measured on day 11 at 8 hrs; format: ADME, organism-based; conditions: in vivo, read-out: Cmin; how it was run: as §2
[16] = Oral bioavailability in mouse; format: ADME, organism-based; conditions: in vivo
[17] = Cmin in human at 150 mg, po BID administered on day 1 followed by 2-day wash out period after which dosing continued up to day 11 measured on day 4 at 12 hrs; format: ADME, organism-based; conditions: in vivo, read-out: Cmin; how it was run: as §2
[18] = Cmin in human at 50 mg, po BID administered on day 1 followed by 2-day wash out period after which dosing continued up to day 11 measured on day 4 at 12 hrs; format: ADME, organism-based; conditions: in vivo, read-out: Cmin; how it was run: as §2
[19] = Terminal half life in mouse; format: ADME, organism-based; conditions: in vivo, read-out: beta t1/2 (converted)
Homo sapiens [20] = experiment: Toxicity in human assessed as occurrence of flushing at 10 to >10 mg administered for 1 to 2 days as divided dose; format: organism-based; conditions: in vivo
How it was run: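 Healthy volunteers scored subject-reported flushing with a flushing symptoms questionnaire after single oral doses and during repeat divided daily dosing.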

[21] = Oral bioavailability in rhesus monkey; format: ADME, organism-based, Macaca mulatta; conditions: in vivo
[22] = AUC (0 to 12 hrs) in human at 150 mg, po BID administered on day 1 followed by 2-day wash out period after which dosing continued up to day 11 measured on day 1; format: ADME, organism-based; set-up: dose 150 mg, time < 12 hr, route oral; conditions: plasma; how it was run: as §1
Homo sapiens [23] = experiment: Toxicity in po dosed human assessed as occurrence of flushing administered as single dose; format: organism-based; conditions: in vivo
How it was run: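 Healthy human volunteers received single oral doses. Flushing was recorded as a subject-reported adverse event and scored with a flushing symptoms questionnaire. It was compared qualitatively against a 1 g Niaspan dose.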

Which results are given for `O=C(O)c1n[nH]c2c1C[C@H]1C[C@@H]21`?
bioavailability [1]: 100%; AUC at 12 h [2]: 61.1 nM·h; half-life [3]: 11 h; Activity (Rattus norvegicus): 90%; AUC/dose (Canis familiaris): 33.3 µM·kg·h/mg; AUC at 6 h [4]: 113 nM·h; Activity (Cytochrome P450 2C8): Not Active; Tmax [5]: 1 h; Tmax [6]: 0.75 h; half-life [7]: 3.4 h; concentration at 12 h [8]: 0.316 nM; Activity [9]: inactive; AUC/dose (Rhesus monkey): 8.5 µM·kg·h/mg; Cmax [10]: 49.9 nM; Activity (Homo sapiens [11]): Dose-dependent effect; Activity (Homo sapiens [12]): Active; Cmax/dose (Mus musculus): 3.5 µM·kg/mg; half-life [13]: 4.6 h; Cmax [14]: 31.5 nM; concentration at 8 h [15]: 0.708 nM; bioavailability [16]: 40%; concentration at 12 h [17]: 0.241 nM; concentration at 12 h [18]: 0.023 nM; half-life [19]: 8.7 h; Activity (Homo sapiens [20]): Non-toxic; bioavailability [21]: 39%; AUC at 12 h [22]: 97.7 nM·h; MTD (Homo sapiens [23]): 200 mg

Source: ChEMBL document CHEMBL2057168, “(1aR,5aR)1a,3,5,5a-Tetrahydro-1H-2,3-diaza-cyclopropa[a]pentalene-4-carboxylic acid (MK-1903): a potent GPR109a agonist that lowers free fatty acids in humans” (J Med Chem, 2012)
